Data reported in ChEMBL document CHEMBL1629526, “4-[1-(Substituted aryl/alkyl carbonyl)-benzoimidazol-2-yl]-benzenesulfonic acids: synthesis, antimicrobial activity, QSAR studies, and antiviral evaluation” (Eur J Med Chem, 2010).
≈ marks a conversion by molar mass, not a printed value.

How the values were obtained:
Bacillus subtilis = experiment: Antimicrobial activity against Bacillus subtilis after 24 hrs by tube dilution method; format: functional
How it was run: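 Serial dilutions in double-strength nutrient broth (I.P.) with ciprofloxacin as reference, tube dilution, incubated 37 °C for 24 h. MIC is the lowest concentration that inhibited growth.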

Coxsackievirus B4 [1] = experiment: Antiviral activity against coxsackievirus B4 infected in human HeLa cells assessed as inhibition of virus induced cytopathicity after 2 to 4 days by MTS assay; format: functional, organism-based; conditions: Enterovirus B
MDCK = experiment: Cytotoxicity against MDCK cells assessed as cell viability by MTS assay; format: cell-based, Canis lupus familiaris; conditions: dog, mdck
How it was run: (§1)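 Uninfected cultures were run in parallel with the antiviral assays. Viability was read by colorimetric formazan MTS assay.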

Human alphaherpesvirus 1 [2] = experiment: Antiviral activity against Herpes simplex virus 1 KOS infected in HEL cells assessed as inhibition of virus induced cytopathicity after 2 to 4 days by MTS assay; format: functional, organism-based; conditions: Human alphaherpesvirus 1, KOS
[3] = system: Vesicular stomatitis virus; experiment: Antiviral activity against Vesicular stomatitis virus infected in HEL cells assessed as inhibition of virus induced cytopathicity after 2 to 4 days by MTS assay; format: functional, organism-based
Human alphaherpesvirus 1 [4] = experiment: Antiviral activity against thymidine kinase deficient acyclovir-resistant Herpes simplex virus 1 KOS infected in HEL cells assessed as inhibition of virus induced cytopathicity after 2 to 4 days by MTS assay; format: functional, organism-based; conditions: Human alphaherpesvirus 1, KOS
Influenza B virus [5] = experiment: Antiviral activity against Influenza B virus infected in MDCK cells assessed as inhibition of virus induced cytopathicity by visual scoring of CPE; format: functional, organism-based
Candida albicans = experiment: Antimicrobial activity against Candida albicans after 48 hrs by tube dilution method; format: functional
Coxsackievirus B4 [6] = experiment: Antiviral activity against coxsackievirus B4 infected in human HeLa cells assessed as inhibition of virus induced cytopathicity by visual scoring of CPE; format: functional, organism-based; conditions: Enterovirus B
Coxsackievirus B4 [7] = experiment: Antiviral activity against Coxsackie virus B4 infected in african green monkey Vero cells assessed as inhibition of virus induced cytopathicity after 2 to 4 days by MTS assay; format: functional, organism-based; conditions: Enterovirus B
[8] = Cytotoxicity against human HEL cells assessed as altered cell morphology; format: cell-based
How it was run: (§2)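 Uninfected cell cultures run alongside the antiviral assays, exposed to serial compound dilutions and incubated at 37 °C for 2–4 days. Toxicity was scored microscopically and reported as the minimum cytotoxic concentration (MCC), the lowest concentration causing a detectable change in normal cell morphology.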

[9] = Cytotoxicity against african green monkey Vero cells assessed as altered cell morphology; format: cell-based; conditions: chlorocebus sabaeus; how it was run: as §2
[10] = Cytotoxicity against MDCK cells assessed as altered cell morphology; format: cell-based, Canis lupus familiaris; conditions: dog; how it was run: as §2
Sindbis virus = experiment: Antiviral activity against Sindbis virus infected in african green monkey Vero cells assessed as inhibition of virus induced cytopathicity after 2 to 4 days by MTS assay; format: functional, organism-based
Human alphaherpesvirus 2 = experiment: Antiviral activity against Herpes simplex virus 2 G infected in HEL cells assessed as inhibition of virus induced cytopathicity after 2 to 4 days by MTS assay; format: functional, organism-based; conditions: Human alphaherpesvirus 2, strain G
[11] = system: Vesicular stomatitis virus; experiment: Antiviral activity against Vesicular stomatitis virus infected in human HeLa cells assessed as inhibition of virus induced cytopathicity by visual scoring of CPE; format: functional, organism-based
HeLa = experiment: Cytotoxicity against human HeLa cells assessed as cell viability by MTS assay; format: cell-based; conditions: hela; how it was run: as §1
[12] = Cytotoxicity against cat CRFK cells assessed as cell viability by MTS assay; format: cell-based, Felis catus; how it was run: as §1
Feline coronavirus = experiment: Antiviral activity against Feline coronavirus infected in cat CRFK cells assessed as inhibition of virus induced cytopathicity after 2 to 4 days by MTS assay; format: functional, organism-based; conditions: Alphacoronavirus 1, CRFK
Influenza A virus [13] = experiment: Antiviral activity against Influenza A H3N2 virus subtype infected in MDCK cells assessed as inhibition of virus induced cytopathicity after 2 to 4 days by MTS assay; format: functional, organism-based
Influenza B virus [14] = experiment: Antiviral activity against Influenza B virus infected in MDCK cells assessed as inhibition of virus induced cytopathicity after 2 to 4 days by MTS assay; format: functional, organism-based
Escherichia coli = experiment: Antimicrobial activity against Escherichia coli after 24 hrs by tube dilution method; format: functional
Punta Toro virus = experiment: Antiviral activity against Punta Toro virus infected in african green monkey Vero cells assessed as inhibition of virus induced cytopathicity after 2 to 4 days by MTS assay; format: functional, organism-based
Staphylococcus aureus = experiment: Antimicrobial activity against Staphylococcus aureus after 24 hrs by tube dilution method; format: functional
[15] = Cytotoxicity against human HeLa cells assessed as altered cell morphology; format: cell-based; how it was run: as §2
Influenza A virus [16] = experiment: Antiviral activity against Influenza A H3N2 virus subtype infected in MDCK cells assessed as inhibition of virus induced cytopathicity by visual scoring of CPE; format: functional, organism-based
[17] = system: Mammalian orthoreovirus 1; experiment: Antiviral activity against Reovirus 1 virus infected in african green monkey Vero cells assessed as inhibition of virus induced cytopathicity after 2 to 4 days by MTS assay; format: functional, organism-based; conditions: Mammalian orthoreovirus 1, Vero
Aspergillus niger = experiment: Antimicrobial activity against Aspergillus niger after 7 days by tube dilution method; format: functional; conditions: 168 h
Human respirovirus 3 = experiment: Antiviral activity against parainfluenza-3 virus infected in african green monkey Vero cells assessed as inhibition of virus induced cytopathicity after 2 to 4 days by MTS assay; format: functional, organism-based; conditions: Human respirovirus 3, Vero
[18] = system: Respiratory syncytial virus; experiment: Antiviral activity against Respiratory syncytial virus infected in human HeLa cells assessed as inhibition of virus induced cytopathicity after 2 to 4 days by MTS assay; format: functional, organism-based
Felid alphaherpesvirus 1 = experiment: Antiviral activity against Feline herpesvirus 1 infected in cat CRFK cells assessed as inhibition of virus induced cytopathicity after 2 to 4 days by MTS assay; format: functional, organism-based; conditions: Felid alphaherpesvirus 1, CRFK
Vaccinia virus = experiment: Antiviral activity against Vaccinia virus infected in HEL cells assessed as inhibition of virus induced cytopathicity after 2 to 4 days by MTS assay; format: functional, organism-based; conditions: Orthopoxvirus vaccinia
[19] = system: Respiratory syncytial virus; experiment: Antiviral activity against Respiratory syncytial virus infected in human HeLa cells assessed as inhibition of virus induced cytopathicity by visual scoring of CPE; format: functional, organism-based
[20] = system: Vesicular stomatitis virus; experiment: Antiviral activity against Vesicular stomatitis virus infected in human HeLa cells assessed as inhibition of virus induced cytopathicity after 2 to 4 days by MTS assay; format: functional, organism-based

Row | SMILES | MBC (Bacillus subtilis) [µg/mL] | EC50 (Coxsackievirus B4 [1]) [µg/mL] | CC50 (MDCK) [µg/mL] | EC50 (Human alphaherpesvirus 1 [2]) [µg/mL] | EC50 [3] [µg/mL] | EC50 (Human alphaherpesvirus 1 [4]) [µg/mL] | EC50 (Influenza B virus [5]) [µg/mL] | MFC (Candida albicans) [µg/mL] | EC50 (Coxsackievirus B4 [6]) [µg/mL] | EC50 (Coxsackievirus B4 [7]) [µg/mL] | MCC [8] [µg/mL] | MCC [9] [µg/mL] | MCC [10] [µg/mL] | EC50 (Sindbis virus) [µg/mL] | EC50 (Human alphaherpesvirus 2) [µg/mL] | EC50 [11] [µg/mL] | CC50 (HeLa) [µg/mL] | EC50 (Feline coronavirus) [µg/mL] | EC50 (Felid alphaherpesvirus 1) [µg/mL] | EC50 (Vaccinia virus) [µg/mL] | further results
1 | Cc1ccc(C(=O)n2c(-c3ccc(S(=O)(=O)O)cc3)nc3ccccc32)cc1 | 6.25 (≈ 15.9 µM) | > 100 | > 100 | > 100 | > 100 | > 100 | > 100 | 50 (≈ 127 µM) | > 100 | > 100 | > 100 | > 100 | > 100 | > 100 | > 100 | > 100 | > 100 | > 100 | > 100 | > 100 | CC50 ([12]; crfk): > 100 µg/mL; EC50 (Influenza A virus [13]): > 100 µg/mL; EC50 (Influenza B virus [14]): > 100 µg/mL; MBC (Escherichia coli): 25 µg/mL (≈ 63.7 µM); EC50 (Punta Toro virus): > 100 µg/mL; MBC (Staphylococcus aureus): 12.5 µg/mL (≈ 31.9 µM); MCC [15]: > 100 µg/mL; EC50 (Influenza A virus [16]): > 100 µg/mL; EC50 [17]: > 100 µg/mL; MFC (Aspergillus niger): > 50 µg/mL; EC50 (Human respirovirus 3): > 100 µg/mL; EC50 [18]: > 100 µg/mL; EC50 [19]: > 100 µg/mL; EC50 [20]: > 100 µg/mL
2 | Cc1ccc(S(=O)(=O)n2c(-c3ccc(S(=O)(=O)O)cc3)nc3ccccc32)cc1 | 12.5 (≈ 29.2 µM) | > 100 | > 100 | > 100 | > 100 | > 100 | > 100 | 50 (≈ 117 µM) | > 100 | > 100 | > 100 | > 100 | > 100 | > 250 | > 100 | > 100 | > 100 | > 100 | > 100 | > 100 | CC50 ([12]; crfk): > 100 µg/mL; EC50 (Influenza A virus [13]): > 100 µg/mL; EC50 (Influenza B virus [14]): > 100 µg/mL; MBC (Escherichia coli): 12.5 µg/mL (≈ 29.2 µM); EC50 (Punta Toro virus): > 100 µg/mL; MBC (Staphylococcus aureus): 6.25 µg/mL (≈ 14.6 µM); MCC [15]: > 100 µg/mL; EC50 (Influenza A virus [16]): > 100 µg/mL; EC50 [17]: 100 µg/mL (≈ 233 µM); MFC (Aspergillus niger): > 50 µg/mL; EC50 (Human respirovirus 3): > 100 µg/mL; EC50 [18]: > 100 µg/mL; EC50 [19]: > 100 µg/mL; EC50 [20]: > 100 µg/mL
3 | COc1ccc(C(=O)n2c(-c3ccc(S(=O)(=O)O)cc3)nc3ccccc32)cc1 | > 50 | > 100 | > 100 | > 100 | > 100 | > 100 | > 100 | > 50 | > 100 | > 100 | > 100 | > 100 | > 100 | > 100 | > 100 | > 100 | > 100 | > 100 | > 100 | > 100 | CC50 ([12]; crfk): > 100 µg/mL; EC50 (Influenza A virus [13]): > 100 µg/mL; EC50 (Influenza B virus [14]): > 100 µg/mL; MBC (Escherichia coli): 3.12 µg/mL (≈ 7.64 µM); EC50 (Punta Toro virus): > 100 µg/mL; MBC (Staphylococcus aureus): > 50 µg/mL; MCC [15]: > 100 µg/mL; EC50 (Influenza A virus [16]): > 100 µg/mL; EC50 [17]: > 100 µg/mL; MFC (Aspergillus niger): > 50 µg/mL; EC50 (Human respirovirus 3): > 100 µg/mL; EC50 [18]: > 100 µg/mL; EC50 [19]: > 100 µg/mL; EC50 [20]: > 100 µg/mL
4 | Nc1ccn(C[C@@H](CO)OCP(=O)(O)O)c(=O)n1.O.O [CIDOFOVIR] |  |  |  | 0.4 |  | > 250 |  |  |  |  | > 250 |  |  |  | 0.2 |  |  |  |  | > 250 | 
5 | O=c1[nH]c(=O)n([C@H]2C[C@H](O)[C@@H](CO)O2)cc1/C=C/Br [BRIVUDINE] |  |  |  |  |  | > 250 |  |  |  |  | > 250 |  |  |  |  |  |  |  |  | 112 (≈ 336 µM) | 
6 | Nc1nc2c(ncn2COC(CO)CO)c(=O)[nH]1 [GANCICLOVIR] |  |  |  | 0.03 (≈ 0.118 µM) |  | 58 (≈ 227 µM) |  |  |  |  | > 100 |  |  |  | 0.03 (≈ 0.118 µM) |  |  | 1.7 (≈ 6.66 µM) | > 100 |  | CC50 ([12]; CRFK cells, read-out: CC50): > 100 µg/mL
